From ChEMBL document CHEMBL1152473, “Synthesis, characterization and antibacterial activity of some triazole Mannich bases carrying diphenylsulfone moieties” (2009) come the findings set out here.

What all share (assay type): functional
For one assay, the system named is Bacillus subtilis. Briefly: Antibacterial activity against Bacillus subtilis ATCC 6633 after 18 to 24 hrs by liquid broth method. Summed up:
(§1)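 Serial two-fold dilution in liquid broth in 96-well plates. Compounds were added from DMSO stock solutions to give final levels of 1024, 512, 256, 128, 64, 32, 16, 8, 4 and 2 (unit as printed unclear). Plates were incubated at 37 °C for 18–24 h.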

In a further assay the test system is Acinetobacter baumannii. Briefly: Antibacterial activity against Acinetobacter baumannii ATCC 19606 after 18 to 24 hrs by liquid broth method. Conditions: ATCC 19606 = CIP 70.34 = JCM 6841. The method in brief:
as §1

Assay [1] has as its system Staphylococcus epidermidis. The assay is described as follows: Antibacterial activity against Staphylococcus epidermidis ATCC 14990 after 18 to 24 hrs by liquid broth method. Summed up:
as §1

The test system of a further assay is Pseudomonas aeruginosa. The assay is described as follows: Antibacterial activity against Pseudomonas aeruginosa ATCC 9027 after 18 to 24 hrs by liquid broth method. Summed up: as §1
The test system of another assay is Citrobacter freundii. The assay is described as follows: Antibacterial activity against Citrobacter freundii ATCC 8090 after 18 to 24 hrs by liquid broth method. Summed up:
as §1

The test system of the next assay is Enterococcus faecalis. The assay is described as follows: Antibacterial activity against Enterococcus faecalis ATCC 19433 after 18 to 24 hrs by liquid broth method. Summed up:
as §1

A further assay has as its system Staphylococcus aureus. Briefly: Antibacterial activity against Staphylococcus aureus ATCC 12600 after 18 to 24 hrs by liquid broth method. Summed up: as §1

Converted amounts (≈) assume the structure as drawn. The source made the active and inactive calls. The rule behind the calls is not given here.

Turning to `Nn1c(-c2ccc(S(=O)(=O)c3ccc(Cl)cc3)cc2)n[nH]c1=S`, the MIC with Bacillus subtilis came out at 1020 µg/mL (≈ 2790 µM); in the assay on Acinetobacter baumannii it was 128 µg/mL (≈ 349 µM); in assay [1], 512 µg/mL (≈ 1400 µM); against Citrobacter freundii, 1020 µg/mL (≈ 2790 µM); in the assay on Staphylococcus aureus, 1020 µg/mL (≈ 2790 µM). Besides, the MIC entry with Pseudomonas aeruginosa and in the assay with Enterococcus faecalis was “inactive” each time.

Regarding `Nn1c(-c2ccc(S(=O)(=O)c3ccccc3)cc2)n[nH]c1=S`, the MIC with Bacillus subtilis is 1020 µg/mL (≈ 3080 µM); against Acinetobacter baumannii, 512 µg/mL (≈ 1540 µM); in assay [1], 128 µg/mL (≈ 385 µM); in the assay with Pseudomonas aeruginosa, above 1020 µg/mL; with Citrobacter freundii, above 1020 µg/mL; against Enterococcus faecalis, above 1020 µg/mL. This compound also yielded an MIC in the assay with Staphylococcus aureus of 512 µg/mL (≈ 1540 µM).

With `O=S(=O)(c1ccccc1)c1ccc(-c2n[nH]c(=S)n2/N=C/c2ccccc2)cc1`, the MIC entry in the assay on Bacillus subtilis, in the assay with Citrobacter freundii and in the assay with Enterococcus faecalis was “inactive” in each case. The minimal inhibitory concentration (MIC) against Acinetobacter baumannii is above 1020 µg/mL; in assay [1], above 1020 µg/mL; against Pseudomonas aeruginosa, 1020 µg/mL (≈ 2440 µM); in the assay on Staphylococcus aureus, 512 µg/mL (≈ 1220 µM).

`O=S(=O)(c1ccccc1)c1ccc(-c2n[nH]c(=S)n2/N=C/c2ccco2)cc1`: the MIC result (with Bacillus subtilis; in assay [1]; in the assay with Citrobacter freundii; in the assay on Enterococcus faecalis) was “inactive” throughout. In addition, the results for the MIC with Acinetobacter baumannii, against Pseudomonas aeruginosa and with Staphylococcus aureus were 128 µg/mL (≈ 312 µM), 256 µg/mL (≈ 624 µM) and 512 µg/mL (≈ 1250 µM), respectively.

As to `O=S(=O)(c1ccccc1)c1ccc(-c2nn(CN3CCOCC3)c(=S)n2/N=C/c2ccco2)cc1`, the MIC with Bacillus subtilis is 1020 µg/mL (≈ 2010 µM); against Acinetobacter baumannii, 512 µg/mL (≈ 1000 µM); in the assay on Pseudomonas aeruginosa it was 512 µg/mL (≈ 1000 µM); in the assay on Citrobacter freundii, above 1020 µg/mL; in the assay with Enterococcus faecalis, 512 µg/mL (≈ 1000 µM); with Staphylococcus aureus, 512 µg/mL (≈ 1000 µM). Moreover, the MIC entry in assay [1] was “inactive”.

Consider `CCCn1c(S)nnc1-c1ccc(S(=O)(=O)c2ccccc2)cc1`, for which the MIC (in the assay on Bacillus subtilis; in the assay on Acinetobacter baumannii; in assay [1]; with Pseudomonas aeruginosa; in the assay on Citrobacter freundii; against Enterococcus faecalis) was above 1020 µg/mL throughout. Besides, in the assay with Staphylococcus aureus, the MIC is above 1020 µg/mL.

`O=C(N[C@H](CO)[C@H](O)c1ccc([N+](=O)[O-])cc1)C(Cl)Cl` [CHLORAMPHENICOL]: the MIC came out at 64 µg/mL (≈ 198 µM) against Bacillus subtilis; 128 µg/mL (≈ 396 µM) in the assay with Acinetobacter baumannii; 64 µg/mL (≈ 198 µM) in assay [1]; 64 µg/mL (≈ 198 µM) against Pseudomonas aeruginosa; 128 µg/mL (≈ 396 µM) in the assay on Citrobacter freundii; 64 µg/mL (≈ 198 µM) with Enterococcus faecalis. The compound also gave an MIC against Staphylococcus aureus of 64 µg/mL (≈ 198 µM).

Turning to `CCCn1c(-c2ccc(S(=O)(=O)c3ccc(Br)cc3)cc2)nn(CN2CCOCC2)c1=S`, the MIC was above 1020 µg/mL against Bacillus subtilis; above 1020 µg/mL in the assay on Acinetobacter baumannii; above 1020 µg/mL with Pseudomonas aeruginosa; 256 µg/mL (≈ 476 µM) against Citrobacter freundii; 512 µg/mL (≈ 953 µM) against Enterococcus faecalis. The MIC entry (in assay [1]; with Staphylococcus aureus) was “inactive” each time.

With `O=S(=O)(c1ccc(Cl)cc1)c1ccc(-c2nn(CN3CCOCC3)c(=S)n2/N=C/c2ccccc2)cc1`, the MIC result (in the assay with Bacillus subtilis; in assay [1]; in the assay with Citrobacter freundii) was “inactive” each time. In addition, the minimal inhibitory concentration (MIC) with Acinetobacter baumannii came out at 1020 µg/mL (≈ 1850 µM); in the assay on Pseudomonas aeruginosa, 1020 µg/mL (≈ 1850 µM); against Enterococcus faecalis it was 512 µg/mL (≈ 924 µM); against Staphylococcus aureus, 1020 µg/mL (≈ 1850 µM).

In the case of `CCCn1c(S)nnc1-c1ccc(S(=O)(=O)c2ccc(Cl)cc2)cc1`, the MIC with Bacillus subtilis was 1020 µg/mL (≈ 2600 µM); in the assay on Acinetobacter baumannii, above 1020 µg/mL; with Citrobacter freundii, 512 µg/mL (≈ 1300 µM); with Enterococcus faecalis, above 1020 µg/mL; in the assay on Staphylococcus aureus it was 512 µg/mL (≈ 1300 µM). Also, the MIC result (in assay [1]; in the assay on Pseudomonas aeruginosa) was “inactive” in each case.

`CN(C)c1ccc(/C=N/n2c(-c3ccc(S(=O)(=O)c4ccccc4)cc3)n[nH]c2=S)cc1`: the minimal inhibitory concentration (MIC) in the assay with Bacillus subtilis was 64 µg/mL (≈ 138 µM); in the assay on Acinetobacter baumannii it was 512 µg/mL (≈ 1100 µM); in the assay on Pseudomonas aeruginosa it was above 1020 µg/mL; in the assay on Staphylococcus aureus it was 1020 µg/mL (≈ 2210 µM). The MIC entry (in assay [1]; in the assay with Citrobacter freundii; with Enterococcus faecalis) was “inactive” throughout.

Take `CCCn1c(-c2ccc(S(=O)(=O)c3ccccc3)cc2)nn(CN2CCOCC2)c1=S`: the minimal inhibitory concentration (MIC) against Bacillus subtilis is above 1020 µg/mL; against Acinetobacter baumannii it was above 1020 µg/mL; in assay [1], above 1020 µg/mL; against Pseudomonas aeruginosa, above 1020 µg/mL; against Citrobacter freundii it was 512 µg/mL (≈ 1120 µM); in the assay on Enterococcus faecalis, 1020 µg/mL (≈ 2230 µM). Further, the MIC result in the assay with Staphylococcus aureus was “inactive”.

For the compound `CCCn1c(-c2ccc(S(=O)(=O)c3ccc(Cl)cc3)cc2)nn(CN2CCOCC2)c1=S`, the MIC in the assay on Bacillus subtilis is above 1020 µg/mL; against Acinetobacter baumannii, above 1020 µg/mL; in the assay with Pseudomonas aeruginosa, above 1020 µg/mL; with Citrobacter freundii, 256 µg/mL (≈ 519 µM); against Enterococcus faecalis, 1020 µg/mL (≈ 2080 µM). Also, the MIC entry (in assay [1]; in the assay on Staphylococcus aureus) was “inactive” in each case.

Regarding `CN(C)c1ccc(/C=N/n2c(-c3ccc(S(=O)(=O)c4ccccc4)cc3)nn(CN3CCOCC3)c2=S)cc1`, the MIC was 512 µg/mL (≈ 910 µM) against Bacillus subtilis; 1020 µg/mL (≈ 1820 µM) with Acinetobacter baumannii; above 1020 µg/mL against Pseudomonas aeruginosa; above 1020 µg/mL against Enterococcus faecalis; 1020 µg/mL (≈ 1820 µM) against Staphylococcus aureus. In addition, the MIC entry (in assay [1]; in the assay with Citrobacter freundii) was “inactive” each time.

On to `O=S(=O)(c1ccc(Cl)cc1)c1ccc(-c2n[nH]c(=S)n2/N=C/c2ccccc2)cc1`, for which the MIC result with Bacillus subtilis, in the assay on Citrobacter freundii and in the assay on Enterococcus faecalis was “inactive” in each case. The MIC amounted to 512 µg/mL (≈ 1130 µM) with Acinetobacter baumannii, 1020 µg/mL (≈ 2250 µM) in assay [1], 512 µg/mL (≈ 1130 µM) against Pseudomonas aeruginosa and 1020 µg/mL (≈ 2250 µM) with Staphylococcus aureus.

Take `COc1ccccc1/C=N/n1c(-c2ccc(S(=O)(=O)c3ccccc3)cc2)nn(CN2CCOCC2)c1=S`: the MIC in the assay on Bacillus subtilis is 512 µg/mL (≈ 931 µM); in the assay on Acinetobacter baumannii, 512 µg/mL (≈ 931 µM); against Pseudomonas aeruginosa it was above 1020 µg/mL; against Enterococcus faecalis it was above 1020 µg/mL; against Staphylococcus aureus, 512 µg/mL (≈ 931 µM). In addition, the MIC result (in assay [1]; in the assay on Citrobacter freundii) was “inactive” each time.

With `O=[N+]([O-])c1cccc(/C=N/n2c(-c3ccc(S(=O)(=O)c4ccccc4)cc3)nn(CN3CCOCC3)c2=S)c1`, the minimal inhibitory concentration (MIC) was found to be 1020 µg/mL (≈ 1810 µM) against Bacillus subtilis; 512 µg/mL (≈ 907 µM) in the assay with Acinetobacter baumannii; 1020 µg/mL (≈ 1810 µM) against Pseudomonas aeruginosa; 1020 µg/mL (≈ 1810 µM) in the assay on Enterococcus faecalis; 512 µg/mL (≈ 907 µM) with Staphylococcus aureus. In addition, the MIC entry (in assay [1]; with Citrobacter freundii) was “inactive” in each case.

For the compound `O=[N+]([O-])c1cccc(/C=N/n2c(-c3ccc(S(=O)(=O)c4ccccc4)cc3)n[nH]c2=S)c1`, the MIC in the assay on Bacillus subtilis stood at 512 µg/mL (≈ 1100 µM); with Acinetobacter baumannii, 1020 µg/mL (≈ 2200 µM); against Pseudomonas aeruginosa it was 512 µg/mL (≈ 1100 µM); against Staphylococcus aureus, 256 µg/mL (≈ 550 µM). The MIC entry (in assay [1]; in the assay on Citrobacter freundii; in the assay on Enterococcus faecalis) was “inactive” throughout.

On to `O=S(=O)(c1ccccc1)c1ccc(-c2nn(CN3CCOCC3)c(=S)n2/N=C/c2ccccc2)cc1`, for which the minimum inhibitory concentration (MIC) is 512 µg/mL (≈ 985 µM) in the assay with Bacillus subtilis; above 1020 µg/mL in the assay with Acinetobacter baumannii; above 1020 µg/mL against Pseudomonas aeruginosa; above 1020 µg/mL with Citrobacter freundii; 1020 µg/mL (≈ 1970 µM) in the assay with Enterococcus faecalis; 512 µg/mL (≈ 985 µM) against Staphylococcus aureus. The MIC entry in assay [1] was “inactive”.

On to `CCCn1c(S)nnc1-c1ccc(S(=O)(=O)c2ccc(Br)cc2)cc1`, for which the MIC was 1020 µg/mL (≈ 2340 µM) against Bacillus subtilis; 1020 µg/mL (≈ 2340 µM) with Acinetobacter baumannii; 256 µg/mL (≈ 584 µM) against Citrobacter freundii; above 1020 µg/mL against Enterococcus faecalis; 256 µg/mL (≈ 584 µM) with Staphylococcus aureus. For the same compound, the MIC result (in assay [1]; in the assay on Pseudomonas aeruginosa) was “inactive” in each case.

In the case of `COc1ccccc1/C=N/n1c(-c2ccc(S(=O)(=O)c3ccccc3)cc2)n[nH]c1=S`, the MIC was 128 µg/mL (≈ 284 µM) against Bacillus subtilis, 256 µg/mL (≈ 568 µM) with Acinetobacter baumannii, 512 µg/mL (≈ 1140 µM) against Pseudomonas aeruginosa and 128 µg/mL (≈ 284 µM) against Staphylococcus aureus. For the same compound, the MIC entry (in assay [1]; in the assay with Citrobacter freundii; in the assay on Enterococcus faecalis) was “inactive” in each case.
